What all share (type): biochemical, bovine/rat
Assay [1] concerns CHM 19 (RETα with the OLFα pore). Briefly: Genistein inhibition of closed chimeric channel CHM 19. As to conditions: closed channels. Summed up:
(§1)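 Chimeric RETα/OLFα channels were expressed in Xenopus oocytes (50 nl of 50 ng/μl RNA, 2–7 d), and the vitelline membrane was removed. Inside-out patches were bathed in symmetrical 115 mM NaCl, 5 mM EGTA, 1 mM EDTA, 5 mM HEPES, pH 7.5, held at −75 mV. Test compound was preapplied 1 min to closed channels, then saturating 2 mM cGMP; residual current normalized to Imax.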

For assay [2], the target named is T1, CHM23 (OLFα with RETα part of pore, S6 and part of C-linker) (Rattus norvegicus, UniProt Q00195, C329S/E325K/E350S/F357A/H396Q/I327V/I356V/K348R/K390R/L353F/Q399H/T383A/V373I/V394I).
T1 sequence (Q00195 1-664 E325K/I327V/C329S/K348R/E350S/L353F/I356V/F357A/V373I/T383A/K390R/V394I/H396Q/Q399H): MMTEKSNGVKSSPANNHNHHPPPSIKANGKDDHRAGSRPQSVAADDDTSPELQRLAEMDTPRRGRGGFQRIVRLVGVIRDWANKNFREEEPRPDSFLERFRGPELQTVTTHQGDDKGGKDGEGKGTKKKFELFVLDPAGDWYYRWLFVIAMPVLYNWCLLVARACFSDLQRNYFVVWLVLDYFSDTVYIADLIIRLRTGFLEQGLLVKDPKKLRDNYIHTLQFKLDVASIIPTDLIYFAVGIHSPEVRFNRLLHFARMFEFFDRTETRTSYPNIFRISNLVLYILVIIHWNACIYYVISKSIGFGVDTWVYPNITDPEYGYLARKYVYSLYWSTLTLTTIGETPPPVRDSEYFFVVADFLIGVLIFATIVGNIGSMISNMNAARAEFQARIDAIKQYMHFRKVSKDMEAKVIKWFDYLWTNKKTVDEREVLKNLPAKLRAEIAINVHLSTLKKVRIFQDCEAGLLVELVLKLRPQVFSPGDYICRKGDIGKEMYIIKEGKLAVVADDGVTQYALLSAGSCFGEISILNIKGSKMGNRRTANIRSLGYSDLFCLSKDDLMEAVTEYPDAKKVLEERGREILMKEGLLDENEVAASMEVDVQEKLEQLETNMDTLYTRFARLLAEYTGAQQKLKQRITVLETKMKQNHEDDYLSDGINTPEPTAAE
As to the kind of experiment: Genistein inhibition of closed chimeric channel CHM23. Summed up:
as §1

Assay [3] relates to CHM12 (RETα except for mid-S1 through S4). Briefly: Genistein inhibition of closed chimeric channel CHM12. As to conditions: closed channels. A digest of the protocol: as §1
For assay [4], the system named is CHM 15 (switched NH2-terminal domain through part of S1). Briefly: Genistein inhibition of closed chimeric channel CHM 15. As to conditions: closed channels; behaved like parent channel. A digest of the protocol: as §1
Assay [5] concerns CHM34 (converse substitution in OLFα background). As to the kind of experiment: Genistein inhibition of closed chimeric channel CHM34. The note with it: closed channels.
Assay [6] has as its target T2, CHM25 (RETα with H420 substituted with an asparagine) (Bos taurus, UniProt Q00194, H420Q).
T2 sequence (Q00194 1-690 H420Q): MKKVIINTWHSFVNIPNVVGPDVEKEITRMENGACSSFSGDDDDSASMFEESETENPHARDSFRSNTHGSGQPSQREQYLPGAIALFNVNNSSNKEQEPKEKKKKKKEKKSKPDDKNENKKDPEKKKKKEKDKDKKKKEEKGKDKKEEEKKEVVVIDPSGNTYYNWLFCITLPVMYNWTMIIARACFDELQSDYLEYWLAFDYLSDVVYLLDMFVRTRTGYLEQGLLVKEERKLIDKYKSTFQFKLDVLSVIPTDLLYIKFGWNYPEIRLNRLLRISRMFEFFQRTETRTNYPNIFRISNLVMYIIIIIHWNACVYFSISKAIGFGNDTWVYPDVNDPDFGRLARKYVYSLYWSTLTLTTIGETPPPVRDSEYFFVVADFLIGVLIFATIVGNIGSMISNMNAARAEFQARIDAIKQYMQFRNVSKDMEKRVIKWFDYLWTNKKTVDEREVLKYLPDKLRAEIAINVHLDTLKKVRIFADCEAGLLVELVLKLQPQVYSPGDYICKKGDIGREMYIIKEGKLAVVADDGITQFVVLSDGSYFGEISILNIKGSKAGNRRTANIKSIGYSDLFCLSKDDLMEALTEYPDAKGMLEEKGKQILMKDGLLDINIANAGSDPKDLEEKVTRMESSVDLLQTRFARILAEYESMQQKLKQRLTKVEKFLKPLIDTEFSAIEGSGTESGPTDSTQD
Briefly: Genistein inhibition of closed chimeric channel CHM25. The note with it: genistein applied on closed channels. Summed up:
as §1

Assay [7] relates to CHM22 (S5 domain exchanged between RETα and OLFα). Briefly: Genistein inhibition of closed chimeric channel CHM22. As to conditions: closed channels. Summed up: as §1
Assay [8] concerns CHM 14 (OLFα except for mid-S1 through S4). Briefly: Genistein inhibition of closed chimeric channel CHM 14. The note with it: closed channels. A digest of the protocol:
as §1

On to `O=c1c(-c2ccc(O)cc2)coc2cc(O)cc(O)c12` [genistein], for which the “effect of domain exchange on genistein inhibition” value in assay [1] and in assay [7] was “did not alter genistein inhibition” throughout. Besides, in assay [2], the “inhibition of closed channels” value came out at 99%. Also, the genistein inhibition entry in assay [3] is listed as “fully inhibited”; in assay [5], “neither substitution introduced genistein inhibition”; in assay [6], “complete inhibition”; in assay [8] it was “not inhibited”. In addition, the “effect of domain switch on genistein inhibition” value in assay [4] is on record as “had no effect”.
